Activity calls are given as the source filed them. The rule behind the calls is not given here.
Tests used:
Trypanosoma cruzi [1] = assay: Growth inhibition of Trypanosoma cruzi Tulahuen 2 epimastigotes at 25 uM after 5 days relative to control; assay type: functional; conditions: Tulahuen 2, 120 h, read-out: GI
Trypanosoma cruzi [2] = assay: Antitrypanosomal activity against Trypanosoma cruzi Tulahuen 2 epimastigotes after 5 days; assay type: functional, organism-based; conditions: Tulahuen 2, 120 h
Trypanosoma cruzi [3] = assay: Growth inhibition of Trypanosoma cruzi clone CL B5 amastigotes harboring lacZ derived from infected mouse NCTC-929 cells at 25 uM after 7 days by beta-galactosidase reporter gene assay relative to control; assay type: functional; conditions: clone CL B5, NCTC-929, 168 h, read-out: GI
Outline: (§1)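 NCTC-929 fibroblasts seeded 10,000 cells/well in MEM, attached 2-3 h at 37°C, 5% CO2, then infected with NCTC-929-derived CL-B5 lacZ trypomastigotes (1:6 cells:parasites) for 24 h at 33°C. Washed in PBS, drug in DMSO added in fresh medium, 7 days at 33°C. CPRG (400 µM, pH 7.4, 3% Triton X-100) added, 3 h at 37°C, A595. PGIa computed against infected untreated wells after subtracting uninfected-cell background. IC50a derived from PGIa.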

Trypanosoma cruzi [4] = assay: Growth inhibition of Trypanosoma cruzi clone CL B5 epimastigotes at 25 uM after 72 hrs by beta-galactosidase reporter gene assay relative to control; assay type: functional; conditions: clone CL B5, 72 h, read-out: GI
L929 = assay: Cytotoxicity against mouse NCTC-929 cells assessed as reduction in cell viability after 48 hrs by resazurin dye-based assay; conditions: L929, 48 h
Outline: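 NCTC-929 fibroblasts, 15,000 cells/well in MEM, attached 3 h at 37°C/5% CO2, then compounds in fresh medium 48 h. Resazurin (2 mM stock in PBS, pH 7.0) added for 3 h more; fluorescence ex 535/em 590 nm. Growth and medium controls on each plate.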

[5] = Selectivity index, ratio of IC50 for mouse NCTC-929 cells to IC50 for Trypanosoma cruzi clone CL B5 epimastigotes; assay type: toxicity; conditions: read-out: Ratio IC50
Trypanosoma cruzi [6] = assay: Antitrypanosomal activity against Trypanosoma cruzi clone CL B5 amastigotes harboring lacZ infected in mouse NCTC-929 cells after 7 days by beta-galactosidase reporter gene assay; assay type: functional, organism-based; conditions: clone CL B5, NCTC-929, 168 h; outline: as §1
J774 = assay: Cytotoxicity against mouse J774 cells assessed as reduction in cell viability after 48 hrs by MTT assay; assay type: cell-based; conditions: J774, 48 h
Outline: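 J774 macrophages, 37°C, 5% CO2, 48 h with compounds in DMSO at 100, 200 and 400 μM. Viability from mitochondrial activity by MTT/formazan.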

[7] = Selectivity index, ratio of IC50 for mouse J774 cells to IC50 for Trypanosoma cruzi Tulahuen 2 epimastigotes; assay type: toxicity; conditions: J774 cells versus Trypanosoma cruzi Tulahuen 2 epimastigotes, read-out: Ratio IC50
Trypanosoma cruzi [8] = assay: Antitrypanosomal activity against Trypanosoma cruzi clone CL B5 epimastigotes at 25 uM after 72 hrs by beta-galactosidase reporter gene assay; assay type: functional, organism-based; conditions: clone CL B5, 72 h
Cruzipain = Cruzipain (Trypanosoma cruzi, UniProt P25779); assay: Inhibition of Trypanosoma cruzi cruzipain using Bz-Pro-Phe-Arg-p-NA as a chromogenic substrate preincubated for 10 mins followed by substrate addition measured for 5 mins by spectrophotometry
Outline: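 Cruzipain preincubated 10 min at ambient temperature in 50 mM Tris-HCl pH 7.6 with 10 mM mercaptoethanol and 25, 50 or 100 μM inhibitor (DMSO). Controls carry the same DMSO level and define 100% activity.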

Mus musculus = assay: Antitrypanosomal activity against bloodstream forms of Trypanosoma cruzi Y infected in NMRI mouse assessed as decrease in number of blood trypomastigotes at 100 mg/kg, po administerd for 5 consecutive days starting from day 5 post infection measured from 4th day of treatment; assay type: functional, organism-based
Salmonella typhimurium [9] = assay: Genotoxicity in Salmonella typhimurium TA98 up to 500 ug/plate in absence of mouse liver S9 fraction by Ames test; assay type: toxicity, organism-based; conditions: salmonella enterica subsp. enterica serovar typhimurium
Outline: (§2)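 TA98 by direct plate incorporation on minimal glucose agar with Vogel-Bonner E; toxicity to the strain checked first. Compounds in DMSO, in triplicate, top dose 500 µg/plate; ± Aroclor-induced mouse liver S9 (500 µL). Positive controls 4-nitro-o-phenylenediamine 20.0 µg/plate (no S9), 2-aminofluorene 10.0 µg/plate (S9); DMSO negative. Manual revertant counts, mean of two experiments ±SD; mutagenic if ≥2× negative control at two consecutive doses.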

Salmonella typhimurium [10] = assay: Genotoxicity in Salmonella typhimurium TA98 up to 500 ug/plate in presence of mouse liver S9 fraction by Ames test; assay type: toxicity, organism-based; conditions: salmonella enterica subsp. enterica serovar typhimurium; outline: as §2
Trypanosoma cruzi [11] = assay: Antitrypanosomal activity against bloodstream forms of Trypanosoma cruzi Y infected in NMRI mouse assessed as mouse survival at 100 mg/kg, po administerd for 5 consecutive days starting from day 5 post infection; conditions: 720 h
[12] = target: Cruzipain (Trypanosoma cruzi) (UniProt P25779); assay: Inhibition of Trypanosoma cruzi cruzipain at 100 uM using Bz-Pro-Phe-Arg-p-NA as a chromogenic substrate preincubated for 10 mins followed by substrate addition measured for 5 mins by spectrophotometer relative to control
Outline: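 Cruzipain preincubated 10 min at ambient temperature in 50 mM Tris-HCl pH 7.6 with 10 mM mercaptoethanol and 25, 50 or 100 μM inhibitor (DMSO). Bz-Pro-Phe-Arg-p-NA then added at 150 μM final, A410 followed for 5 min. Controls carry the same DMSO level and define 100% activity.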

Cruzipain, sequence (P25779 whole entry): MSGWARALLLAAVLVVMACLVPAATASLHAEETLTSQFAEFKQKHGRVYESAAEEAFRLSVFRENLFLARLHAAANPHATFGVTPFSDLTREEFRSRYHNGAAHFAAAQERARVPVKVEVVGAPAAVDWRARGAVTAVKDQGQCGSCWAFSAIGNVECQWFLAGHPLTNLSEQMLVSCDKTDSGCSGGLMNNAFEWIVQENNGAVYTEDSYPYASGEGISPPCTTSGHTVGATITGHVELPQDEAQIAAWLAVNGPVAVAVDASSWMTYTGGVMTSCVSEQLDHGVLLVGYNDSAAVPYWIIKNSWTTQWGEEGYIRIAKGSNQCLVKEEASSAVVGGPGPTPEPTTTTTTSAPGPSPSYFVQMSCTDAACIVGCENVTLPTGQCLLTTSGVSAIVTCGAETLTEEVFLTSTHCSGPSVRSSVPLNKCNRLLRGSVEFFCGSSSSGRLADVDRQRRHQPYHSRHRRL
Cruzipain (Trypanosoma cruzi), sequence (P25779 123-467 limits assumed): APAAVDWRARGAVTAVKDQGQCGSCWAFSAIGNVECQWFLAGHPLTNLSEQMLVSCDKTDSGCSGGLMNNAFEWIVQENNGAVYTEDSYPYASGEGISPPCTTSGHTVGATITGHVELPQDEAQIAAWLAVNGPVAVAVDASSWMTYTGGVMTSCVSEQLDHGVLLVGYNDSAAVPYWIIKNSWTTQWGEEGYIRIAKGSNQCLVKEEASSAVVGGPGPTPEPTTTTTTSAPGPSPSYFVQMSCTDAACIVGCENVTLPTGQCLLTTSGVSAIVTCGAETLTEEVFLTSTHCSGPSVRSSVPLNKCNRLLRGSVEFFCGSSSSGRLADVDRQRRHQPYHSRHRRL

Structure (SMILES)	inhibition of growth at 25 µM (Trypanosoma cruzi [1])	IC50 (Trypanosoma cruzi [2])	inhibition of growth at 25 µM (Trypanosoma cruzi [4])	selectivity ratio [7]	further results
Cc1nc2c([nH]1)C(N)=NS(=O)(=O)N2	38.7%	> 25 µM			
NC1=NS(=O)(=O)Nc2nc(-c3ccc([N+](=O)[O-])o3)[nH]c21	31.3%	> 25 µM			
NC1=NS(=O)(=O)N(Cc2ccccc2)c2nc(-c3ccccc3)[nH]c21	41.6%	29.5 µM			
O=C(Cn1ccnc1[N+](=O)[O-])NCc1ccccc1 [BENZNIDAZOLE]			49%		inhibition of growth at 25 µM (Trypanosoma cruzi [3]): 100%; IC50 (L929): > 256 µM; selectivity ratio [5]: > 9.4; IC50 (Trypanosoma cruzi [6]): 0.8 µM
NC1=NS(=O)(=O)N(Cc2ccccc2)c2nc(-c3ccccc3)n(Cc3ccccc3)c21	100%	4.5 µM	60.8%	22	inhibition of growth at 25 µM (Trypanosoma cruzi [3]): 90.2%; IC50 (J774): 100 µM; IC50 (Trypanosoma cruzi [8]): 3.6 µM; IC50 (L929): < 64 µM; selectivity ratio [5]: < 17.8; IC50 (Cruzipain): 81 µM; Activity (Mus musculus): Active; Activity (Salmonella typhimurium [9]): Non-Toxic; Activity (Salmonella typhimurium [10]): Non-Toxic; survival at 100 mg/kg (Trypanosoma cruzi [11]): 87.5%
CCc1nc2c([nH]1)C(N)=NS(=O)(=O)N2	43%	28.5 µM			
NC1=NS(=O)(=O)Nc2[nH]c(-c3ccccc3)nc21	39.6%	> 25 µM			
NC1=NS(=O)(=O)Nc2nc(Cc3ccccc3)[nH]c21	59.7%	12.7 to 16.2 µM	17.7%	> 31	IC50 (Trypanosoma cruzi [8]): > 25 µM; IC50 (Cruzipain): 23 µM; Activity (Salmonella typhimurium [9]): Non-Toxic; Activity (Salmonella typhimurium [10]): Non-Toxic
NC1=NS(=O)(=O)Nc2nc(-c3ccsc3)[nH]c21	51.3%	22.2 µM			
NC1=NS(=O)(=O)Nc2nc(C3CCOC3)[nH]c21 (stereo unspecified)	56.4%	20.3 µM			
NC1=NS(=O)(=O)N(Cc2ccc(Cl)cc2)c2nc(-c3ccccc3F)[nH]c21	86.3%	7 µM	42.1%	< 14.2	IC50 (J774): < 100 µM; IC50 (Trypanosoma cruzi [8]): > 25 µM; IC50 (Cruzipain): 86 µM
CN1c2nc(-c3ccccc3)[nH]c2C(N)=NS1(=O)=O	58%	16.7 µM	11.3%	7.7	IC50 (J774): 128 µM; IC50 (Trypanosoma cruzi [8]): > 25 µM; inhibition [12]: 27.4%; Activity (Salmonella typhimurium [9]): Non-Toxic; Activity (Salmonella typhimurium [10]): Non-Toxic
NC1=NS(=O)(=O)Nc2nc(C3CCCCC3)[nH]c21	72.3%	12.7 to 16.2 µM	54.8%	> 25	inhibition of growth at 25 µM (Trypanosoma cruzi [3]): 0%; IC50 (Trypanosoma cruzi [8]): 2.5 µM; IC50 (L929): > 256 µM; selectivity ratio [5]: > 102; IC50 (Cruzipain): 12 µM; Activity (Mus musculus): inactive
NC1=NS(=O)(=O)N(Cc2ccc(Cl)cc2)c2nc(C3CCCCC3)[nH]c21	0%	> 25 µM			
CN1c2nc(-c3ccsc3)[nH]c2C(N)=NS1(=O)=O	46.3%	26.2 µM			
CC1CS(=O)(=O)CCN1/N=C/c1ccc([N+](=O)[O-])o1 (stereo unspecified) [NIFURTIMOX]			82.2%	41	inhibition of growth at 25 µM (Trypanosoma cruzi [3]): 100%; IC50 (L929): > 256 µM; selectivity ratio [5]: > 71.1; IC50 (Trypanosoma cruzi [6]): < 0.5 µM
NC1=NS(=O)(=O)Nc2nc(C3CCCC3)[nH]c21	42.2%	28.9 µM			
NC1=NS(=O)(=O)N(Cc2ccccc2)c2nc(C3CCCCC3)n(Cc3ccccc3)c21	45.7%	28.7 µM			
CN(C)c1ccc(-c2nc3c([nH]2)C(N)=NS(=O)(=O)N3)cc1	42.8%	28.5 µM			
NC1=NS(=O)(=O)Nc2nc(-c3cccnc3)[nH]c21	37.5%	> 25 µM			
NC1=NS(=O)(=O)Nc2nc(-c3ccccc3F)[nH]c21	57.8%	20.2 µM			
NC1=NS(=O)(=O)Nc2nc(CCc3ccccc3)[nH]c21	73.6%	11.5 µM	51.1%	> 34.8	IC50 (J774): > 400 µM; IC50 (Trypanosoma cruzi [8]): 17.5 µM; IC50 (L929): > 256 µM; selectivity ratio [5]: > 14.6; inhibition [12]: 39%
